Legend:
Leishmania donovani = assay: Antileishmanial activity Leishmania donovani MHOM/IN/00/DEVI promastigotes incubated for 72 hrs by MTT assay; assay type: functional, organism-based
Method in brief: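 Promastigotes of strain MHOM/IN/00/DEVI were exposed to compounds alongside amphotericin B and pentamidine reference drugs under identical conditions. IC50 was determined from three independent experiments, each run in duplicate, and reported as mean ± SD.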

[1] = Cytotoxicity against mouse J774A1 cells incubated for 72 hrs by MTT assay; assay type: cell-based, J774.A1
Method in brief: (§1)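 Cytotoxicity was measured by MTT in mouse J774A.1 macrophages and human HepG2 hepatocyte-derived cells, with doxorubicin as the cytotoxic reference. The 50% cytotoxic concentration (CC50) came from three independent experiments in duplicate, reported as mean ± SD.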

[2] = Selectivity index, ratio of CC50 for mouse J774A1 cells to IC50 for Leishmania donovani MHOM/IN/00/DEVI promastigotes; assay type: functional, J774.A1
Method in brief: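 SI was calculated as J774A.1 macrophage CC50 (MTT) divided by L. donovani promastigote IC50. Both inputs were means of three independent experiments run in duplicate.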

Plasmodium falciparum = assay: Antiplasmodial activity against chloroquine, pyrimethamine and proguanil-resistant Plasmodium falciparum K1 infected in human erythrocytes assessed as reduction in Parasitemia incubated for 72 hrs by SYBR Green I fluorescence-based method; assay type: functional, organism-based; conditions: K1, 72 h
Method in brief: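 Multidrug-resistant P. falciparum K1 was tested in vitro with a SYBR Green I fluorescence-based read-out. IC50 was calculated from three independent experiments, each run in duplicate, and reported as mean ± SD.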

[3] = Cytotoxicity against human HepG2 cells incubated for 72 hrs by MTT assay; assay type: cell-based; method in brief: as §1
[4] = Selectivity index, ratio of CC50 for human HepG2 cells to IC50 for chloroquine, pyrimethamine and proguanil-resistant Plasmodium falciparum K1; assay type: functional
Method in brief: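 SI = HepG2 CC50 / PfK1 IC50. CC50 was from an MTT assay on human HepG2 cells, and IC50 from the SYBR Green I fluorescence assay on P. falciparum K1. Each assay was three independent experiments in duplicate.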

Row | Structure (SMILES) | IC50 (Leishmania donovani) [µM] | CC50 at 72 h [1] [µM] | Ratio CC50/IC50 [2] | IC50 (Plasmodium falciparum) [µM] | CC50 at 72 h [3] [µM] | Ratio CC50/IC50 [4]
1 | CC1(Cc2ccccc2)CC(S(=O)(=O)c2ccccc2F)=C(c2ccc(/C(N)=N\O)cc2)O1 (configuration not stated) | 9.16 | 29.1 | 3.2 | > 10 | 61.7 | <6.2
2 | CC1(Cc2ccccc2)CC(S(=O)(=O)c2cccc(F)c2)=C(c2ccc(/C(N)=N\O)cc2)O1 (configuration not stated) | 13.1 | 28.3 | 2.2 | 7.16 | 59.6 | 8.3
3 | CC1(Cc2ccccc2)CC(S(=O)(=O)c2ccccc2C(F)(F)F)=C(c2ccc(/C(N)=N\O)cc2)O1 (configuration not stated) | 15.5 | 23.5 | 1.5 | > 10 | 57.5 | <5.7
4 | CC1(Cc2ccccc2)CC(S(=O)(=O)c2cccc(C(F)(F)F)c2)=C(c2ccc(/C(N)=N\O)cc2)O1 (configuration not stated) | 11.9 | 14.5 | 1.2 | 6.54 | 33.4 | 5.1
5 | CC1(Cc2ccccc2)CC(S(=O)(=O)c2c(F)cccc2F)=C(c2ccc(/C(N)=N\O)cc2)O1 (configuration not stated) | 22.1 | 27 | 1.2 | 2.76 | 91.4 | 33.2
6 | CC1(Cc2ccccc2)CC(S(=O)(=O)c2ccc(F)cc2F)=C(c2ccc(/C(N)=N\O)cc2)O1 (configuration not stated) | 32.5 | 41.5 | 1.3 | 8.21 | 90.6 | 11
7 | N/C(=N/O)c1ccc(C2=C(S(=O)(=O)c3ccc(F)cc3)CC(c3ccccc3)(c3ccccc3)O2)cc1 | 15.7 | 10.2 | 0.7 | 3.9 | 19.2 | 4.9
8 | CC1(c2ccccc2)CC(S(=O)(=O)c2ccc(F)cc2)=C(c2ccc(/C(N)=N\O)cc2)O1 (configuration not stated) | > 50 | 29.7 | <0.6 | > 10 | 68.3 | <6.8
9 | COc1ccc(C2(c3ccccc3)CC(S(=O)(=O)c3ccc(F)cc3)=C(c3ccc(/C(N)=N\O)cc3)O2)cc1 (configuration not stated) | > 50 | 11.3 | <0.2 | 4.17 | 29.4 | 7
10 | CC1(c2ccc(Br)cc2)CC(S(=O)(=O)c2ccc(F)cc2)=C(c2ccc(/C(N)=N\O)cc2)O1 (configuration not stated) | 10.8 | 10.5 | 1 | > 10 | 19.2 | <1.9
11 | CCC1(c2ccccc2OC)CC(S(=O)(=O)c2ccc(F)cc2)=C(c2ccc(/C(N)=N\O)cc2)O1 (configuration not stated) | 12.4 | 9.88 | 0.8 | 7.88 | 27 | 3.4
12 | Cc1ccc(-c2ccc(C3(C)CC(S(=O)(=O)c4ccc(F)cc4)=C(c4ccc(/C(N)=N\O)cc4)O3)cc2)cc1 (configuration not stated) | 11.8 | 7.91 | 0.7 | > 10 | 13.7 | <1.4
13 | CC1(c2ccc(Cl)cc2)CC(S(=O)(=O)c2ccc(F)cc2)=C(c2ccc(/C(N)=N\O)cc2)O1 (configuration not stated) | 48.4 | 31.5 | 0.7 | > 10 | 61.4 | <6.1
14 | CC1(c2ccc(-c3ccc(/C(N)=N\O)cc3)cc2)CC(S(=O)(=O)c2ccc(F)cc2)=C(c2ccc(/C(N)=N\O)cc2)O1 (configuration not stated) | > 50 | 3.94 | <0.08 | 4.93 | 15.3 | 3.1
15 | CC1(c2ccc(-c3ccco3)cc2)CC(S(=O)(=O)c2ccc(F)cc2)=C(c2ccc(/C(N)=N\O)cc2)O1 (configuration not stated) | > 25 | 4.56 | <0.2 | > 10 | 7.01 | <0.7
16 | CC1(c2ccc(-c3cccc([N+](=O)[O-])c3)cc2)CC(S(=O)(=O)c2ccc(F)cc2)=C(c2ccc(/C(N)=N\O)cc2)O1 (configuration not stated) | 14.1 | 11.1 | 0.8 | 5.82 | > 50 | >8.6
17 | CC1(c2ccc(-c3ccncc3)cc2)CC(S(=O)(=O)c2ccc(F)cc2)=C(c2ccc(/C(N)=N\O)cc2)O1 (configuration not stated) | 28 | 6.75 | 0.2 | 3.2 | 30.3 | 9.5
18 | CC1(c2ccc(-c3ccccc3C#N)cc2)CC(S(=O)(=O)c2ccc(F)cc2)=C(c2ccc(/C(N)=N\O)cc2)O1 (configuration not stated) | 21 | 9.29 | 0.4 | > 10 | 58.3 | <5.8
19 | CC1(c2ccc(-c3cccc(/C(N)=N\O)c3)cc2)CC(S(=O)(=O)c2ccc(F)cc2)=C(c2ccc(/C(N)=N\O)cc2)O1 (configuration not stated) | > 50 | 11 | <0.2 | 4.34 | 19 | 4.4
20 | COc1cc(-c2ccc(C3(C)CC(S(=O)(=O)c4ccc(F)cc4)=C(c4ccc(/C(N)=N\O)cc4)O3)cc2)cc(OC)c1OC (configuration not stated) | > 25 | 5.22 | <0.2 | 5.03 | > 50 | >9.9
21 | C[C@@H]1[C@H](O)[C@@H](C)/C=C/C=C/C=C/C=C/C=C/C=C/C=C/[C@H](O[C@@H]2O[C@H](C)[C@@H](O)[C@H](N)[C@@H]2O)C[C@@H]2O[C@](O)(C[C@@H](O)C[C@@H](O)[C@H](O)CC[C@@H](O)C[C@@H](O)CC(=O)O[C@H]1C)C[C@H](O)[C@H]2C(=O)O [AMPHOTERICIN B] | 0.15 | 6.91 | 47.1 |  |  | 
22 | COc1cccc2c1C(=O)c1c(O)c3c(c(O)c1C2=O)C[C@@](O)(C(=O)CO)C[C@@H]3O[C@H]1C[C@H](N)[C@H](O)[C@H](C)O1 [DOXORUBICIN] |  | 0.01 |  |  | 0.02 | 
23 | C[C@H]1c2cccc(O)c2C(=O)C2=C(O)[C@]3(O)C(=O)C(C(N)=O)=C(O)[C@@H](N(C)C)[C@@H]3[C@@H](O)[C@@H]21.O [DOXYCYCLINE] |  |  |  |  |  | 4
24 | N=C(N)c1ccc(OCCCCCOc2ccc(C(=N)N)cc2)cc1 [PENTAMIDINE] |  |  | 0.1 |  |  | 
